Converted amounts (≈) assume the structure as drawn.
Key:
Type in all cases: functional
[1] = tested on: Mycobacterium tuberculosis; assay: Antibacterial activity against rifampin-resistant Mycobacterium tuberculosis H37Ra
Procedure, shortened: (§1)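 Broth microdilution in supplemented 7H9 (complete) medium with twofold drug dilutions. Inoculum 10^6 CFU/ml from cultures grown at 37°C to mid- or late-log phase. Incubated 21 days at 37°C, then turbidity inspected by eye against drug-free controls. MIC is the lowest concentration with no visible growth.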

[2] = tested on: Mycobacterium tuberculosis; assay: Antibacterial activity against ethambutol-resistant Mycobacterium tuberculosis H37Ra; procedure, shortened: as §1
[3] = tested on: Mycobacterium tuberculosis; assay: Antibacterial activity against isoniazid-resistant Mycobacterium tuberculosis H37Ra; procedure, shortened: as §1
[4] = tested on: Mycobacterium tuberculosis; assay: Antibacterial activity against pyrazinamide-resistant Mycobacterium tuberculosis H37Ra; procedure, shortened: as §1

Structure (SMILES)	MIC [1]	MIC [2]	MIC [3]	MIC [4]
CC[C@@H](CO)NCCN[C@@H](CC)CO [ETHAMBUTOL]	5 µg/mL (≈ 24.5 µM)	> 400 µg/mL	5 µg/mL (≈ 24.5 µM)	5 µg/mL (≈ 24.5 µM)
CO[C@H]1/C=C/O[C@@]2(C)Oc3c(C)c(O)c4c(O)c(c(/C=N/N5CCN(C)CC5)c(O)c4c3C2=O)NC(=O)/C(C)=C\C=C\[C@H](C)[C@H](O)[C@@H](C)[C@@H](O)[C@@H](C)[C@H](OC(C)=O)[C@@H]1C [RIFAMPIN]	16 µg/mL (≈ 19.4 µM)	0.2 µg/mL (≈ 0.243 µM)	0.2 µg/mL (≈ 0.243 µM)	0.2 µg/mL (≈ 0.243 µM)
NC(=O)c1cnccn1 [PYRAZINAMIDE]	50 µg/mL (≈ 406 µM)	50 µg/mL (≈ 406 µM)	50 µg/mL (≈ 406 µM)	> 4000 µg/mL
NNC(=O)c1ccncc1 [ISONIAZID]	0.2 µg/mL (≈ 1.46 µM)	0.2 µg/mL (≈ 1.46 µM)	> 16 µg/mL	0.2 µg/mL (≈ 1.46 µM)

From ChEMBL document CHEMBL1649253, “New approach for drug susceptibility testing: monitoring the stress response of mycobacteria” (2009)
